The format of series [1] is in vivo, CD1 mice. The settings on record: for Brain regional distribution: i.v., mean ± SD (n=3). Put shortly: (§1)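 Male CD1 mice (23-28 g) received the radiotracer i.v. via a lateral tail vein: 0.1 mCi in 0.2 ml saline, specific radioactivity ~4000 mCi/µmol. Animals were killed by cervical dislocation at set times up to 90 min. Brain regions and body organs were removed, dissected on ice, weighed and gamma-counted alongside injectate standards. Uptake was expressed as %ID/g tissue.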

A short description of series [2]: Baseline dissection study, whole body distribution of radioactivity in CD1 mice. Type of series: in vivo. The settings on record: mean ± SD (n=5). Put shortly:
as §1

For series [3], the target named is GHSR (Mus musculus, UniProt Q99P50). Kind of series: Blocking dissection studies in mice with GHSR antagonist 2. Type of series: in vivo, CD1 mice. To be noted: for Whole body distribution: block with 2 (1 mg/kg), 90 min, mean ± SD (n=5), P>0.05 vs baseline. An outline of the steps:
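Male CD1 mice were pretreated s.c. with a GHSR blocker at 1 mg/kg, or with vehicle (saline/alcohol 9:1, 0.1 mL). Fifteen minutes later they received radiotracer i.v. (0.1 mCi in 0.2 mL saline, ~4000 mCi/µmol). Tissues were harvested 90 min after tracer and counted for radioactivity. Groups were five animals each, baseline and blockade.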

Series [4] is described as follows: Observation of pharmacological effects after tracer dose in CD1 mice. The settings on record: tracer dose approximately 0.5 nmol/kg, intravenously, CD1 mice (n=30). It is filed as in vivo.
Series [5] has as its target GHSR. The settings on record: read-out: GHSR binding affinity Ki; cited from earlier work.

Each structure is given as a SMILES string. Like-named read-outs stand apart in the source and are kept apart here.

Chain of GHSR (Mus musculus, UniProt Q99P50) (Q99P50 whole entry): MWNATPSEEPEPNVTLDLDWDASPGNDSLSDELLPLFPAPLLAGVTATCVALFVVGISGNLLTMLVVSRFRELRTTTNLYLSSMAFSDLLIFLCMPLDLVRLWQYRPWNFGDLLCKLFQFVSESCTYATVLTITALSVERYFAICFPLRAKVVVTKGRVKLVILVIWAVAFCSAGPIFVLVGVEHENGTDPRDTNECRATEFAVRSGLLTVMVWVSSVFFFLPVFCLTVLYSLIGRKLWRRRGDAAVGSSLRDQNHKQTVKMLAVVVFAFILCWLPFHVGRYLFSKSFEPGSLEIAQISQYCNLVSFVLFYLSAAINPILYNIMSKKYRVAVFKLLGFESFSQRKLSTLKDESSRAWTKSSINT

Take `Cc1ccccc1-c1nc2ccc(Oc3ccc(F)cc3)cc2c(=O)n1C[C@H]1CCCN([11CH3])C1` [[^11C]1, (S)-6-(4-fluorophenoxy)-3-((1-[^11C]methylpiperidin-3-yl)methyl)-2-o-tolylquinazolin-4(3H)-one]: the Brain regional distribution stood at 0.63±0.06 %injected dose /g tissue in series [1] (Cerebellum, 10 min); 0.56±0.09 %injected dose /g tissue in series [1] (Cerebellum, 30 min); 0.59±0.08 %injected dose /g tissue in series [1] (Cerebellum, 60 min); 0.59±0.10 %injected dose /g tissue in series [1] (Cerebellum, 90 min); 0.63±0.09 %injected dose /g tissue in series [1] (Cortex, 10 min); 0.60±0.06 %injected dose /g tissue in series [1] (Cortex, 30 min). In addition, the Brain regional distribution in series [1] (Cortex, 60 min) came to 0.65±0.12 %injected dose /g tissue; in series [1] (Cortex, 90 min) it was 0.66±0.15 %injected dose /g tissue; in series [1] (Hippocampus, 10 min) it was 0.60±0.13 %injected dose /g tissue; in series [1] (Hippocampus, 30 min) it was 0.59±0.09 %injected dose /g tissue; in series [1] (Hippocampus, 60 min), 0.71±0.08 %injected dose /g tissue; in series [1] (Hippocampus, 90 min), 0.65±0.12 %injected dose /g tissue. Also, the Brain regional distribution is given as 0.56±0.08 %injected dose /g tissue in series [1] (Hypothalamus, 10 min); 0.58±0.08 %injected dose /g tissue in series [1] (Hypothalamus, 30 min); 0.74±0.12 %injected dose /g tissue in series [1] (Hypothalamus, 60 min); 0.86±0.20 %injected dose /g tissue in series [1] (Hypothalamus, 90 min); 0.54±0.07 %injected dose /g tissue in series [1] (Rest of brain, 10 min); 0.57±0.06 %injected dose /g tissue in series [1] (Rest of brain, 30 min). In addition, the Brain regional distribution is reported as 0.62±0.02 %injected dose /g tissue in series [1] (Rest of brain, 60 min) and 0.54±0.08 %injected dose /g tissue in series [1] (Rest of brain, 90 min). In addition, the hypothalamus-to-cerebellum ratio in series [1] (value reached over the 90 min observation period) is given as 1.6. The Whole body distribution came to 15.57±1.76 %injected dose /g tissue in series [2] (Adrenals, 10 min); 10.77±2.65 %injected dose /g tissue in series [2] (Adrenals, 30 min); 7.87±1.22 %injected dose /g tissue in series [2] (Adrenals, 90 min); 2.14±0.13 %injected dose /g tissue in series [2] (Blood, 10 min); 1.87±0.31 %injected dose /g tissue in series [2] (Blood, 30 min); 2.01±0.29 %injected dose /g tissue in series [2] (Blood, 90 min). Further, the Whole body distribution stood at 5.11±0.30 %injected dose /g tissue in series [2] (Heart, 10 min); 3.91±0.55 %injected dose /g tissue in series [2] (Heart, 30 min); 2.94±0.33 %injected dose /g tissue in series [2] (Heart, 90 min); 18.63±1.29 %injected dose /g tissue in series [2] (Liver, 10 min); 14.60±1.89 %injected dose /g tissue in series [2] (Liver, 30 min); 13.46±0.97 %injected dose /g tissue in series [2] (Liver, 90 min). Moreover, the Whole body distribution in series [2] (Lung, 10 min) amounted to 26.44±1.32 %injected dose /g tissue; in series [2] (Lung, 30 min), 24.02±8.55 %injected dose /g tissue; in series [2] (Lung, 90 min), 14.74±3.46 %injected dose /g tissue; in series [2] (Muscle, 10 min), 3.79±0.68 %injected dose /g tissue; in series [2] (Muscle, 30 min) it was 3.02±0.45 %injected dose /g tissue; in series [2] (Muscle, 90 min), 2.09±0.47 %injected dose /g tissue. Also, the Whole body distribution in series [2] (Testis, 10 min) was found to be 1.07±0.01 %injected dose /g tissue; in series [2] (Testis, 30 min), 1.39±0.20 %injected dose /g tissue; in series [2] (Testis, 90 min), 1.96±0.14 %injected dose /g tissue; at GHSR [3] (Adrenals), 10.02±1.80 %injected dose /g tissue; at GHSR [3] (Blood), 2.01±0.53 %injected dose /g tissue; at GHSR [3] (Heart), 3.74±0.57 %injected dose /g tissue. Further, the Whole body distribution at GHSR [3] (Liver) turned out to be 14.77±1.02 %injected dose /g tissue; on GHSR [3] (Lung), 16.28±3.65 %injected dose /g tissue; at GHSR [3] (Muscle) it was 2.22±0.79 %injected dose /g tissue; on GHSR [3] (Testis), 2.25±0.30 %injected dose /g tissue. At GHSR [3] (cerebral distribution in CD1 mice), this compound showed a specific binding of 38%. In addition, the observed pharmacological effects entry in series [4] was “no observed pharmacological effects”.
In the case of `Cc1ccccc1-c1nc2ccc(Oc3ccc(F)cc3)cc2c(=O)n1CC1CCCN(C(C)C)C1` (stereo not drawn) [N-isopropyl derivative], at GHSR [5], the Ki – broadly, a dissociation constant, usually derived from enzyme kinetics or from competition with a known ligand – is 0.47 nM.
As for `Cc1ccccc1-c1nc2ccc(Oc3ccc(F)cc3)cc2c(=O)n1C[C@H]1CCCNC1` [compound 2, (S)-6-(4-fluorophenoxy)-3-(piperidin-3-ylmethyl)-2-o-tolylquinazolin-4(3H)-one, reference compound], the “blockade of [11C]1 in the rest of the brain” value on GHSR [3] (blocking dose of 2 1 mg/kg s.c., 90 min after radioligand, P>0.05 (n=5)) is reported as “minimal”. In addition, the inhibition constant Ki at GHSR [5] was 0.9 nM.

The values are drawn from PMC3066299 (Bioorganic & medicinal chemistry, 2011).
